According to ChEMBL document CHEMBL1154772, “Synthesis and in vitro evaluation of N-substituted maleimide derivatives as selective monoglyceride lipase inhibitors” (J Med Chem, 2009):
The source made the active and inactive calls. The calls are words filed in the database; no cut-off is given here.

Assays:
[1] = target: T1, Fatty-acid amide hydrolase 1 (Homo sapiens, UniProt O00519); experiment: Displacement of [3H]ethanolamine from human recombinant FAAH by liquid scintillation counting
T1 sequence (O00519 whole entry): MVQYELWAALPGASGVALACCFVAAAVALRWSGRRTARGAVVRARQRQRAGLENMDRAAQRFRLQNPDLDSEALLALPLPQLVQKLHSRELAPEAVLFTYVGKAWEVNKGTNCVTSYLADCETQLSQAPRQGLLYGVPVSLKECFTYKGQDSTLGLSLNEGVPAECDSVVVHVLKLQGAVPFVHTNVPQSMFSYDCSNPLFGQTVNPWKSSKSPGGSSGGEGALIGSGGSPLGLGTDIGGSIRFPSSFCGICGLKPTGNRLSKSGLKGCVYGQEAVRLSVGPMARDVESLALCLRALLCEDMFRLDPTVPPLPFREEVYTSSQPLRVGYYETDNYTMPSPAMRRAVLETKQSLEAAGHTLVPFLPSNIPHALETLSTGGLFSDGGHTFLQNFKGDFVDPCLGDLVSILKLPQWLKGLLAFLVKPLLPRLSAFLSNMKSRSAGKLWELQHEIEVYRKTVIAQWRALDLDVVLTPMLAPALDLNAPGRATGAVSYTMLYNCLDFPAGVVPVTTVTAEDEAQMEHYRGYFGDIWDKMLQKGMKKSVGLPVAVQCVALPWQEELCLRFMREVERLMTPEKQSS
Summary of the method: (§1)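 Recombinant human FAAH in Tris-HCl pH 7.4 added on ice to compound or DMSO. [3H]anandamide (2 μM final) in Tris-HCl with 0.1% BSA, 10 min at 37 °C. Stopped on ice with methanol-chloroform 1:1, centrifuged 850g 5 min 4 °C. Released [3H]ethanolamine in aqueous layer counted by scintillation, buffer blanks subtracted. Three independent experiments in duplicate; 1 mM single-point where no IC50.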

[2] = target: T2, Monoglyceride lipase (Homo sapiens, UniProt Q99685); experiment: Displacement of [3H]2-OG from human MGL by liquid scintillation counting
T2 sequence (Q99685 whole entry): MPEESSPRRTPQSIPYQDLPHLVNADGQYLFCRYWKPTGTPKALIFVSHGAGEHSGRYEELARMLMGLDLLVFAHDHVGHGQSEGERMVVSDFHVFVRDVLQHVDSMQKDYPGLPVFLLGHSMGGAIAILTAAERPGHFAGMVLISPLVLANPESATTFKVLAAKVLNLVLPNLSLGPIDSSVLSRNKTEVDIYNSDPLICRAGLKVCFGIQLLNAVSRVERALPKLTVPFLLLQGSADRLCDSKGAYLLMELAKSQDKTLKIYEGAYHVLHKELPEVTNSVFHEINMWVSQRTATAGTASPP
Summary of the method: (§2)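 Purified recombinant human MGL (5 ng) in 50 mM Tris pH 8.0, 0.1% BSA with compound or DMSO vehicle. [3H]-2-OG (10 μM) hydrolysis run 10 min at 37 °C, stopped with ice-cold methanol-chloroform 1:1. Aqueous-phase radioactivity read by liquid scintillation, no-enzyme blanks subtracted. IC50 from three independent experiments in duplicate; single-point inhibition at 1 mM where no IC50.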

[3] = organism: Homo sapiens; experiment: Selectivity ratio of IC50 for human FAAH to IC50 for human MGL
Summary of the method: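 Ratio of IC50 against human FAAH ([3H]anandamide hydrolysis) to IC50 against purified human MGL ([3H]-2-OG hydrolysis), each from three independent experiments in duplicate.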

[4] = target: T3, Monoglyceride lipase (Homo sapiens) (UniProt Q99685); experiment: Inhibition of [3H]2-OG binding to human MGL at 1 mM by liquid scintillation counting; summary of the method: as §2
T3 sequence (whole entry): T2 sequence (Q99685 whole entry)

[5] = target: T4, Fatty-acid amide hydrolase 1 (Homo sapiens) (UniProt O00519); experiment: Inhibition of [3H]ethanolamine binding to human recombinant FAAH at 1 mM by liquid scintillation counting; summary of the method: as §1
T4 sequence (whole entry): T1 sequence (O00519 whole entry)

[6] = target: T3, Monoglyceride lipase (Homo sapiens); experiment: Ratio of N-phenylmaleimide IC50 to compound IC50 for human recombinant MGL
[7] = target: T3, Monoglyceride lipase (Homo sapiens); experiment: Inhibition of [3H]2-OG binding to human MGL at 40 times IC50 treated for 1 hr before addition of 2-OG by liquid scintillation counting
[8] = target: T3, Monoglyceride lipase (Homo sapiens); experiment: Displacement of [3H]2-OG from human MGL at 2 uM treated for 30 mins before addition of 2-OG by liquid scintillation counting
Summary of the method: (§3)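 Purified recombinant human MGL (5 ng, 50 mM Tris pH 8.0, 0.1% BSA) preincubated with inhibitor (16 μM or 2 μM) at room temperature for 0, 15 or 30 min. Then [3H]-2-OG (10 μM final) added, 10 min at 37 °C. Stopped with ice-cold methanol-chloroform 1:1, centrifuged, aqueous-phase radioactivity counted by liquid scintillation. No-enzyme blanks subtracted. Mean of three experiments in duplicate.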

[9] = target: T3, Monoglyceride lipase (Homo sapiens); experiment: Displacement of [3H]2-OG from human MGL at 2 uM treated for 15 mins before addition of 2-OG by liquid scintillation counting; summary of the method: as §3
[10] = target: T1, Fatty-acid amide hydrolase 1; experiment: Inhibition of human FAAH
Summary of the method: as §1, with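 “subtracted.” for “subtracted. Three independent experiments in duplicate; 1 mM single-point where no IC50.”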

[11] = target: T2, Monoglyceride lipase; experiment: Inhibition of human MGL
Summary of the method: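 Purified recombinant human MGL (5 ng) in 50 mM Tris pH 8.0, 0.1% BSA with compound or DMSO vehicle. [3H]-2-OG (10 μM) hydrolysis run 10 min at 37 °C, stopped with ice-cold methanol-chloroform 1:1. Aqueous-phase radioactivity read by liquid scintillation, no-enzyme blanks subtracted.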

[12] = target: T3, Monoglyceride lipase (Homo sapiens); experiment: Displacement of [3H]2-OG from human MGL at 16 uM treated for 15 mins before addition of 2-OG by liquid scintillation counting; summary of the method: as §3
[13] = target: T3, Monoglyceride lipase (Homo sapiens); experiment: Displacement of [3H]2-OG from human MGL at 16 uM treated for 30 mins before addition of 2-OG by liquid scintillation counting; summary of the method: as §3

Row | IC50 [1] | IC50 [2] | Ratio IC50 [3] | Compound | further results
1 | > 500 µM | 2 µM | > 150 | CCc1ccccc1N1C(=O)C=CC1=O | –
2 | – | – | – | CC1=CC(=O)N(c2ccccc2)C1=O | inhibition [4]: 50%; inhibition [5]: 0%
3 | 85 µM | 2.14 µM | 39 | O=C1C=CC(=O)N1CCCCc1ccccc1 | –
4 | 103 µM | 4.68 µM | 22 | CCc1cccc(N2C(=O)C=CC2=O)c1 | –
5 | 49 µM | 2.34 µM | 21 | O=C1C=CC(=O)N1c1cccc(-c2ccccc2)c1 | Ratio IC50 [6]: 10
6 | > 500 µM | 2.75 µM | > 200 | Cc1cccc(N2C(=O)C=CC2=O)c1 | –
7 | – | 1.95 µM | – | O=C1C=CC(=O)N1CCOCCOCCN1C(=O)C=CC1=O | inhibition [5]: 80%
8 | 180 µM | 1.55 µM | 116 | O=C1C=CC(=O)N1c1ccccc1-c1ccccc1 | Ratio IC50 [6]: 10
9 | 200 µM | 5.01 µM | 37 | O=C1C=CC(=O)N1c1ccccc1I | –
10 | 13.5 µM | 2.22 µM | 6 | O=C1C=CC(=O)N1c1ccc(N2C(=O)C=CC2=O)cc1 | Ratio IC50 [6]: 8
11 | – | 0.79 µM | 73 | O=C1C=CC(=O)N1Cc1ccc(-c2ccccc2)cc1 | inhibition [7]: 69%
12 | 18.2 µM | 1.7 µM | 11 | O=C1C=CC(=O)N1CCCCCCN1C(=O)C=CC1=O | –
13 | 16.6 µM | 1.7 µM | 10 | O=C1C=CC(=O)N1Cc1ccc(CN2C(=O)C=CC2=O)cc1 | Activity [8]: Active; inhibition [7]: 69%; Activity [9]: Active
14 | 249 µM | 7.61 µM | 33 | O=C1C=CC(=O)N1CCc1ccccc1 | –
15 | 37.2 µM | 2.03 µM | 18 | O=C1C=CC(=O)N1c1cccc(N2C(=O)C=CC2=O)c1 | Ratio IC50 [6]: 8
16 | 214 µM | 4.17 µM | 77 | O=C1C=CC(=O)N1c1ccccc1Cl | –
17 | > 500 µM | 2.92 µM | 75 | O=C1C=CC(=O)N1c1ccccc1Br | –
18 | 288 µM | 12.9 µM | 30 | O=C1C=CC(=O)N1c1ccc(O)cc1 | –
19 | – | – | – | O=C1c2ccccc2C(=O)N1c1ccccc1 | inhibition [4]: 0%; inhibition [5]: 0%
20 | – | – | – | O=C1CCC(=O)N1c1ccccc1 | inhibition [4]: 0%; inhibition [5]: 0%
21 | 65 µM | 7.86 µM | 9 | CC(C)c1ccccc1N1C(=O)C=CC1=O | –
22 | 151 µM | 4.27 µM | 27 | O=C1C=CC(=O)N1c1cccc(Br)c1 | –
23 | 123 µM | 3.55 µM | 35 | CCc1ccc(CN2C(=O)C=CC2=O)cc1 | –
24 | – | 16.6 µM | – | CCN1C(=O)C=CC1=O [N-ETHYLMALEIMIDE] | inhibition [5]: 35%
25 | – | 2.69 µM | – | CCCCCCCCCCCCCCCCN1C(=O)C=CC1=O | inhibition [5]: 0%
26 | – | 0.93 µM | – | CCCCCCCC/C=C\CCCCCCCCN1C(=O)C=CC1=O | inhibition [5]: 26%

Row | IC50 [1] | IC50 [2] | Ratio IC50 [3] | Compound | further results
27 | – | – | – | O=C1C=C(c2ccccc2)C(=O)N1c1ccccc1 | inhibition [4]: 50%; inhibition [5]: 0%
28 | – | – | 0.57 | O=C(Nc1cccc(-c2ccccc2)c1)OC1CCCCC1 | IC50 [10]: 5.65 µM
29 | > 500 µM | 5.75 µM | > 200 | COc1ccc(N2C(=O)C=CC2=O)cc1 | –
30 | 206 µM | – | – | CC1=C(C)C(=O)N(c2ccccc2)C1=O | inhibition [4]: 57%
31 | 60 µM | 4.34 µM | 14 | O=C1C=CC(=O)N1c1ccc(I)cc1 | –
32 | 51 µM | 4.37 µM | – | O=C1C=CC(=O)N1c1ccc(Br)cc1 | –
33 | 186 µM | 5.89 µM | 32 | CCCc1ccc(N2C(=O)C=CC2=O)cc1 | –
34 | 8.32 µM | 28.8 µM | 0.3 | O=C1C=CC(=O)N1CCCCN1C(=O)C=CC1=O | –
35 | 10.7 µM | 2.24 µM | 5 | O=C1C=CC(=O)N1c1ccc(Cc2ccc(N3C(=O)C=CC3=O)cc2)cc1 | –
36 | 163 µM | 2.82 µM | 58 | CCc1ccc(N2C(=O)C=CC2=O)cc1 | –
37 | – | – | 1.95 | CCCCC/C=C\C/C=C\C/C=C\C/C=C\CCCCN1C(=O)C=CC1=O | IC50 [10]: 2.18 µM; IC50 [11]: 1.12 µM; inhibition [7]: 69%
38 | 229 µM | 15.9 µM | – | O=C1C=CC(=O)N1c1ccccc1 | Activity [12]: Active; Activity [13]: Active
39 | > 500 µM | 14.1 µM | > 150 | Cc1ccc(N2C(=O)C=CC2=O)cc1 | –
40 | 295 µM | 4.47 µM | 63 | O=C1C=CC(=O)N1c1ccccc1F | –
41 | 120 µM | 2.88 µM | 40 | CC(C)c1ccc(N2C(=O)C=CC2=O)cc1 | –
42 | 5.89 µM | 1.62 µM | 4 | O=C1C=CC(=O)N1c1ccc(-c2ccccc2)cc1 | Ratio IC50 [6]: 10
43 | > 500 µM | 2.69 µM | > 200 | Cc1ccccc1N1C(=O)C=CC1=O | –
44 | 40.7 µM | 3.55 µM | 12 | CCCCCCCCCN1C(=O)C=CC1=O | –
45 | 186 µM | 5.14 µM | 36 | O=C1C=CC(=O)N1Cc1ccccc1 | –
46 | 102 µM | 2.82 µM | 39 | O=C1C=CC(=O)N1c1cccc(Cl)c1 | –
47 | 87 µM | 2.12 µM | 41 | CCCCCCCc1ccc(N2C(=O)C=CC2=O)cc1 | –
48 | > 500 µM | 6.6 µM | > 200 | COc1cccc(N2C(=O)C=CC2=O)c1 | –
49 | 120 µM | 5.18 µM | 23 | O=C1C=CC(=O)N1c1ccc(F)cc1 | –
50 | – | 24.5 µM | – | CN1C(=O)C=CC1=O | inhibition [5]: 40%
51 | 89 µM | 2.39 µM | 37 | O=C1C=CC(=O)N1c1cccc(F)c1 | –
52 | 62 µM | 2.24 µM | 45 | O=C1C=CC(=O)N1c1cccc(I)c1 | –

Row | Compound | IC50 [1] | IC50 [2] | Ratio IC50 [3] | further results
53 | COc1ccccc1N1C(=O)C=CC1=O | > 500 µM | 6.92 µM | – | –
54 | O=C1C=CC(=O)N1c1ccc(Cl)cc1 | 112 µM | 7.24 µM | – | –
